This note sets out measurements from ChEMBL document CHEMBL1135530, “Selective alpha4beta7 integrin antagonists and their potential as antiinflammatory agents” (J Med Chem, 2002).

As a reminder, the IC50 is the concentration at which inhibition is half-maximal. Lower therefore signals inhibition by little substance.

Format in all cases: protein-complex assay
Assay [1] has as its target Integrin alpha-IIb/beta-3 (Homo sapiens, UniProt P05106+P08514). The assay can be described thus: Inhibition of alpha IIb beta3 integrin binding to fibrinogen.
Assay [2] deals with Intercellular adhesion molecule (ICAM-1), Integrin alpha-L/beta-2 (Homo sapiens, UniProt P05107+P05362+P20701). The assay is described as follows: Ability to block alphaL-beta2 integrin binding to ICAM-1.
Chain of Intercellular adhesion molecule (ICAM-1), Integrin alpha-L/beta-2 (P20701 whole entry, the tested form may be a part): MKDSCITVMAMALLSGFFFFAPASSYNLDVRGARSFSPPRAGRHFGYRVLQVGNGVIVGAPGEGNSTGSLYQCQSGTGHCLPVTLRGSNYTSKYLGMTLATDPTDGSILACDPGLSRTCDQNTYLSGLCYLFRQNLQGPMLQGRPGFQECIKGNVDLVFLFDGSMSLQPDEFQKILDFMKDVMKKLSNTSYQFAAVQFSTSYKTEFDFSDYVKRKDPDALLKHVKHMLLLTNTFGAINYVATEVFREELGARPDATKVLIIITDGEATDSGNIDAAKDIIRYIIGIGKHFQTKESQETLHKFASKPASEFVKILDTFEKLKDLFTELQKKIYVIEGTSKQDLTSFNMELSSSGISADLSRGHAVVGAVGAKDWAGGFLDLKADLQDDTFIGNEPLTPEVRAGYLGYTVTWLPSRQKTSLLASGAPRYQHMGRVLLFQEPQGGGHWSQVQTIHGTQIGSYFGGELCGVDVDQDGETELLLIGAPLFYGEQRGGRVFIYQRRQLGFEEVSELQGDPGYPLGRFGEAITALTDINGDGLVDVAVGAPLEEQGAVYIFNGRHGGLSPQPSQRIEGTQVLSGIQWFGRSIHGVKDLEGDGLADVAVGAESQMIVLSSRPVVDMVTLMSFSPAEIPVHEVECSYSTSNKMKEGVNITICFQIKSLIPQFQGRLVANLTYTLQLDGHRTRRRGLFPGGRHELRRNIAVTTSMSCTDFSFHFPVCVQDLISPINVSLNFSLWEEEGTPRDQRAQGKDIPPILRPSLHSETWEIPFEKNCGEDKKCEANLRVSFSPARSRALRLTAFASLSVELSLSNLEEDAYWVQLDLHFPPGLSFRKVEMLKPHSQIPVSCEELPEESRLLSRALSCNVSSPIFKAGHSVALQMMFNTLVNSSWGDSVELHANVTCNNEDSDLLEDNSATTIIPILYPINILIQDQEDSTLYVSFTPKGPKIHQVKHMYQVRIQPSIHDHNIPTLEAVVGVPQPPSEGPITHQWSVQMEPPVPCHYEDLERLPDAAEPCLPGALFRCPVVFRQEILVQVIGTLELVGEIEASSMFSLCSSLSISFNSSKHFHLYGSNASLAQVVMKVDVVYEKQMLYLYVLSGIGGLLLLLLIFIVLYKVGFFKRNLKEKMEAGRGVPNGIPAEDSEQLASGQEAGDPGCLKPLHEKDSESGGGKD
Chain of Intercellular adhesion molecule (ICAM-1), Integrin alpha-L/beta-2 (P05362 whole entry, the tested form may be a part): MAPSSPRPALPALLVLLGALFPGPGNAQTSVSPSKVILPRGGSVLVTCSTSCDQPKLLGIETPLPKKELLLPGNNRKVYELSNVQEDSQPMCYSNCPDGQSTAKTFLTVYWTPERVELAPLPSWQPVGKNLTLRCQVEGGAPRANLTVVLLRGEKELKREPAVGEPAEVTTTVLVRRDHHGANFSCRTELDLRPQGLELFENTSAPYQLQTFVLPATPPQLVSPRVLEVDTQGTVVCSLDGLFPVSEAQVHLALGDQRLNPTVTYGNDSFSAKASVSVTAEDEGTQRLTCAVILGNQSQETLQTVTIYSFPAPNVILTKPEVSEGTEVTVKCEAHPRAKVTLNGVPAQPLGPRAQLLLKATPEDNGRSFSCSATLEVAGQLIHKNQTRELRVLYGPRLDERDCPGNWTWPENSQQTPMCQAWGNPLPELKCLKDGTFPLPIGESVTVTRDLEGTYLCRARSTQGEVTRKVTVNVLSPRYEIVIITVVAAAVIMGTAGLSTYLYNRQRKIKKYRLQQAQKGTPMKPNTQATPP
Chain of Intercellular adhesion molecule (ICAM-1), Integrin alpha-L/beta-2 (P05107 whole entry, the tested form may be a part): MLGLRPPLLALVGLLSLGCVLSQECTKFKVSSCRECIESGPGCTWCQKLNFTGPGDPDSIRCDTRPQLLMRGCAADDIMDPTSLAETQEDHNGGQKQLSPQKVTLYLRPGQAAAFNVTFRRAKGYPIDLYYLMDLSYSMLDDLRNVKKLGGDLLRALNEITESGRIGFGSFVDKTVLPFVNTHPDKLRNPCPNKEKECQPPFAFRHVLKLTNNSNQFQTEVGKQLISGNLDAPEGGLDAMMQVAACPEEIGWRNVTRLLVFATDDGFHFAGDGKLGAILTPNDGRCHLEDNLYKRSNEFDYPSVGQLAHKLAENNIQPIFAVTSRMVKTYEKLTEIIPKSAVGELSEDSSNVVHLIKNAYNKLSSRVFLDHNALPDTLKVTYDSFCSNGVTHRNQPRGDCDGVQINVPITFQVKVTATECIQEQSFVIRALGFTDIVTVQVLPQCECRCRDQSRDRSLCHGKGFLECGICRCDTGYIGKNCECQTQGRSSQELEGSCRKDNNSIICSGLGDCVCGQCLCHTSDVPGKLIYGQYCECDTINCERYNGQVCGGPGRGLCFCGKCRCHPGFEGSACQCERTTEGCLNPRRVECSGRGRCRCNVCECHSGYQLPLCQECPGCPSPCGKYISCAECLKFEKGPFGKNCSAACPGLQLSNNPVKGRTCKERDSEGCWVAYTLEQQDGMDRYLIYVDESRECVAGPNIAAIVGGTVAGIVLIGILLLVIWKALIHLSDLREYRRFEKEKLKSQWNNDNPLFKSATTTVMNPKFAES
Another assay has as its target Integrin alpha-4/beta-1 (Homo sapiens, UniProt P05556+P13612). The assay can be described thus: Inhibitory concentration affording 50% inhibition of alpha4-beta1 integrin binding to VCAM-1, using ELISA assay. The essentials: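 α4β1 extracted from Ramos cell membranes (lectin chromatography, gel filtration in 1% octylglucoside), with 1 mM MnCl2 throughout. Wells coated with 4 µg/mL recombinant soluble human VCAM-1 (5 N-terminal Ig domains, from CHO cells) and blocked with 1% BSA. Inhibitor and receptor 2 h at 37 °C in Tris pH 7.4. Bound receptor detected with anti-β1 mAb 2D4.6, then HRP anti-mouse and TMB at 450 nm. IC50 at half-maximal absorbance.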
On the technique in general: An ELISA detects its analyte on a solid surface through an enzyme-linked reagent.

The target of a further assay is T1, Integrin alpha-4/beta-7 (Homo sapiens, UniProt P13612+P26010).
T1 sequence (P13612 whole entry): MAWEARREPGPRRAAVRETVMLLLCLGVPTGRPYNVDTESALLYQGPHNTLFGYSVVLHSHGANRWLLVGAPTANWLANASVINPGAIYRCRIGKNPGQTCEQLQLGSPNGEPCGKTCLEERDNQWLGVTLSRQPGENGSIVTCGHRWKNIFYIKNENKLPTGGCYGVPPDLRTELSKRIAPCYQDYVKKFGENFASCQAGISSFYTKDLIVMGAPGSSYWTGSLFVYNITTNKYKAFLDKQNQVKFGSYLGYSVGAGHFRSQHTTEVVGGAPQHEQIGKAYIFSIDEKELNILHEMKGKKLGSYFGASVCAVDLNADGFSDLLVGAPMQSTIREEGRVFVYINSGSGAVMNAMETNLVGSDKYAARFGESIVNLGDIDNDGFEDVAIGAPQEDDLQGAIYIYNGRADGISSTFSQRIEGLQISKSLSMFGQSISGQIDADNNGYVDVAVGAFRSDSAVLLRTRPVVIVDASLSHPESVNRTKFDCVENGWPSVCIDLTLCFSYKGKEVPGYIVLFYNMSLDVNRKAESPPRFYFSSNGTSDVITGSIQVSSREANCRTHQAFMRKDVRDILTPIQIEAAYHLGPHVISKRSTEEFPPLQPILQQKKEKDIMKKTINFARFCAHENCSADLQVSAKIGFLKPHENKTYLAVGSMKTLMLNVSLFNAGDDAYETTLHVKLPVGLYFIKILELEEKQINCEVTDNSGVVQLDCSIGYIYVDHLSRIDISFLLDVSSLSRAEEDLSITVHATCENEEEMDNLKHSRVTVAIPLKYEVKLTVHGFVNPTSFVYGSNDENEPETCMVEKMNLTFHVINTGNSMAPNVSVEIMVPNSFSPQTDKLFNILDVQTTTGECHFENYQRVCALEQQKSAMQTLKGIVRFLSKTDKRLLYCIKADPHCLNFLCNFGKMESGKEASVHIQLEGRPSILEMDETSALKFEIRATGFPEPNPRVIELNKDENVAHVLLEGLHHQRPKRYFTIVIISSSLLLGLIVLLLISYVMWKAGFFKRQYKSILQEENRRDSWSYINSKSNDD
T1 sequence (P26010 whole entry): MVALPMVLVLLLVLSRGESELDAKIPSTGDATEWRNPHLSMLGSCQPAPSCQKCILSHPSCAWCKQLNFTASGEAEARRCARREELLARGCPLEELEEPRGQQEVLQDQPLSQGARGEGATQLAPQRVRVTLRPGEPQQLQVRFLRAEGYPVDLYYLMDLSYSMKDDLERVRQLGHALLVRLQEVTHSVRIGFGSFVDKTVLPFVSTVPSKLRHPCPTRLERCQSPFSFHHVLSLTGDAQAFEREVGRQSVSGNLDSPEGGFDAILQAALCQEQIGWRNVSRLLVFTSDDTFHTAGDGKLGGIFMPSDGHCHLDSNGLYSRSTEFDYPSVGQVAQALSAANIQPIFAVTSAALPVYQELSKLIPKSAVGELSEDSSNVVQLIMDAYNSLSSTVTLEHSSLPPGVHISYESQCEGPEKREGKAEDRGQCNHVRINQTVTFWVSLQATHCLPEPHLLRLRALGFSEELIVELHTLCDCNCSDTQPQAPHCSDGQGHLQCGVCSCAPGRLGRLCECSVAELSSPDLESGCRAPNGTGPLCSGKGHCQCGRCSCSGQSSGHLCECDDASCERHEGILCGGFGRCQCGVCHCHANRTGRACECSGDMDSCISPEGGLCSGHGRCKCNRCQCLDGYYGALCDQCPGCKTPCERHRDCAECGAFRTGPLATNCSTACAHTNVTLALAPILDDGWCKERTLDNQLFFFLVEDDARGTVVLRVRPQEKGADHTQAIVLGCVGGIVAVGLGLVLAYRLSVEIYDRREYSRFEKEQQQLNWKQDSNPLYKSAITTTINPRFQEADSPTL
The assay can be described thus: Ability to block the alpha4-beta7 integrin-MAdCAM-1 binding interaction using a protein ELISA format. The essentials: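 Plates coated overnight at 4 °C with anti-human α4 antibody 9F10 (2 µg/mL), blocked in Tris pH 7.5 buffer with 1 mM MnCl2, Tween-20 and 0.5% BSA, then loaded with α4β7 purified from transfected JY cells (2 µg/mL). Compounds (1 nM–200 µM final, triplicate) plus MAdCAM-1-Ig-HRP (1 µg/mL), 2 h room temperature. TMB read at 450 nm; IC50 at half-maximal absorbance.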

For a further assay, the target named is Integrin alpha-5/beta-1 (Homo sapiens, UniProt P05556+P08648). The assay can be described thus: Ability to block the alpha5-beta1 integrin binding to fibronectin.
Chain of Integrin alpha-5/beta-1 (P05556 21-798 limits assumed): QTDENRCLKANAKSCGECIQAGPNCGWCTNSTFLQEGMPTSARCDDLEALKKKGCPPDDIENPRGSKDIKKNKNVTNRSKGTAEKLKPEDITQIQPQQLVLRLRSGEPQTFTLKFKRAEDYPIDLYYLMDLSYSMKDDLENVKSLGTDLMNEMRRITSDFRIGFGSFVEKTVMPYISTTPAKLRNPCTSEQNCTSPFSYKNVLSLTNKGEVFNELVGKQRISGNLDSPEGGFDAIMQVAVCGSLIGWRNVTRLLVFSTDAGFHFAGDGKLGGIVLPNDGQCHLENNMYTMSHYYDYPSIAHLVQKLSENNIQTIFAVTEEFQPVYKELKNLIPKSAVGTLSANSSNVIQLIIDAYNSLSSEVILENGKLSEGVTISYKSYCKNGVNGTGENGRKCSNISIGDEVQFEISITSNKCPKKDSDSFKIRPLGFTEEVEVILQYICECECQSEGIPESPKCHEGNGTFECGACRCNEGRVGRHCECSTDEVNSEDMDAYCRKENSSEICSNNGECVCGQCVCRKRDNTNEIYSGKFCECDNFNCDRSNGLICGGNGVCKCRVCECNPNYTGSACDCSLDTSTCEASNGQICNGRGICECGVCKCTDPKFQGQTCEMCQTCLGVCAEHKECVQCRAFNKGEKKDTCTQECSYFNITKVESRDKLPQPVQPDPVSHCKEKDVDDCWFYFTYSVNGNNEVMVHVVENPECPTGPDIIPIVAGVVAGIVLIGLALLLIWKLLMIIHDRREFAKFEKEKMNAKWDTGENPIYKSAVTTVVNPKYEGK
Chain of Integrin alpha-5/beta-1 (P08648 42-894 limits assumed): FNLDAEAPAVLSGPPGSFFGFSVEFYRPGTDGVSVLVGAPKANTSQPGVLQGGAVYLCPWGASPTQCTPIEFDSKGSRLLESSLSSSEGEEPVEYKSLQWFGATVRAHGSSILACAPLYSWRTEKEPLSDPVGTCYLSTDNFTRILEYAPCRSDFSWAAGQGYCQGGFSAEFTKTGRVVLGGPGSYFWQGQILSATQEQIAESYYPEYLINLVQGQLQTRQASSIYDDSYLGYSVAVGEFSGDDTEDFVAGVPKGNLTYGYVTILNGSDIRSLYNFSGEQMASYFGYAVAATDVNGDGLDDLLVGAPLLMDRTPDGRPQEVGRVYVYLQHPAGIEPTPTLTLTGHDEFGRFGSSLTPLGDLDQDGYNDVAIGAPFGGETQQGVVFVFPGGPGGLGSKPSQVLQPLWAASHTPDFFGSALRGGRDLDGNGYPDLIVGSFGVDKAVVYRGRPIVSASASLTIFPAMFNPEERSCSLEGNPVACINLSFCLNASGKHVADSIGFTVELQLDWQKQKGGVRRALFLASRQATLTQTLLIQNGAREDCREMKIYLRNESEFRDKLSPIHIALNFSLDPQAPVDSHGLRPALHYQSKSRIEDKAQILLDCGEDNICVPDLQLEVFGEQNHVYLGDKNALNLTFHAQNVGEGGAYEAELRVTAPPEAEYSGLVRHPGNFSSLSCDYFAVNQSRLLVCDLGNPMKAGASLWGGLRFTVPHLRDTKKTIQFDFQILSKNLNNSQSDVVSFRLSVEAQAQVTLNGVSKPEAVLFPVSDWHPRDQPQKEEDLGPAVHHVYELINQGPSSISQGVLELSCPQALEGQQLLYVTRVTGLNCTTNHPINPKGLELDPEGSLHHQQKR
Chain of Integrin alpha-5/beta-1 (P08648 895-1049 limits assumed): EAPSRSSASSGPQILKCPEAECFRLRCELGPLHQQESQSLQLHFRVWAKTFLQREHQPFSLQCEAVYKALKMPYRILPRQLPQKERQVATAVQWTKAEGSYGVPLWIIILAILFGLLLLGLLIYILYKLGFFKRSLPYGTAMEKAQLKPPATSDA
The target in the next assay is Integrin alpha-V/beta-3 (Homo sapiens, UniProt P05106+P06756). The assay is described as follows: Ability to block the alphaV-beta3 integrin binding to vitronectin.

SMILES strings stand for the structures. Peptide text beside a SMILES is read from it.

Chain of Integrin alpha-4/beta-1 (P05556 whole entry, one chain of several, the tested form may be a part): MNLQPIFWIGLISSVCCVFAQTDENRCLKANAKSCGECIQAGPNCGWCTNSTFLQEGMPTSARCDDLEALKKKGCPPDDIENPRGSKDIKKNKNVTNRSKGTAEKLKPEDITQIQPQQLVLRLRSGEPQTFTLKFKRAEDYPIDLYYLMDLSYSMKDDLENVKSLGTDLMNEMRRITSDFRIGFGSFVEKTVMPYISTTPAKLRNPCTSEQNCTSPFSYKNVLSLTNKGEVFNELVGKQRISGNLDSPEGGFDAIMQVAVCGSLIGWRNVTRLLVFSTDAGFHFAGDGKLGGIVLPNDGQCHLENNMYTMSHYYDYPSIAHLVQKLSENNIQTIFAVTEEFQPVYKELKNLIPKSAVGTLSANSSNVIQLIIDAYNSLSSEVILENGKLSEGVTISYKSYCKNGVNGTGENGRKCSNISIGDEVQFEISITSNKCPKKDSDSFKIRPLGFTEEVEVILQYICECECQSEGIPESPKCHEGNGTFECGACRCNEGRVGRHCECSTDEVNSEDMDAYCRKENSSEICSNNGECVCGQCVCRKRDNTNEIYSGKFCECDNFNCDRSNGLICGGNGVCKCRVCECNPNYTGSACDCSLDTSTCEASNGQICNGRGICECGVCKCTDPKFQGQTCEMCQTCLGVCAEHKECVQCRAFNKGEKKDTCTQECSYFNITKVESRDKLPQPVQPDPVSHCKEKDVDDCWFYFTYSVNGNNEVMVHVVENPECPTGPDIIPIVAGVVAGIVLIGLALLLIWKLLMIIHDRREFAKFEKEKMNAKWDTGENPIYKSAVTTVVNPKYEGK

For the compound `CC(C)C[C@@H]1NC(=O)[C@H]([C@@H](C)O)NC(=O)[C@H](CC(=O)O)NC(=O)[C@H](CO)NC(=O)[C@H](CCCN=C(N)N)NC(=O)[C@@H](N)CSSC[C@@H](C(=O)NCC(=O)N[C@@H](CCC(=O)O)C(N)=O)NC1=O` (HELM PEPTIDE1{C.R.S.D.T.L.C.G.E.[am]}$PEPTIDE1,PEPTIDE1,1:R3-7:R3$$$V2.0), the IC50 was over 25 µM in assay [1]; over 100 µM in assay [2]; 1100 nM on Integrin alpha-4/beta-1; 30 nM at Integrin alpha-4/beta-7; 6.1 µM at Integrin alpha-5/beta-1; 1000 nM on Integrin alpha-V/beta-3.
